Source: ChEMBL document CHEMBL5247578, “Effective synthesis of benzimidazoles-imidazo[1,2-a]pyrazine conjugates: A comparative study of mono-and bis-benzimidazoles for antitumor activity” (Eur J Med Chem, 2019)

Experiments:
NCI-H23 [1] = test: Antiproliferative activity against human NCI-H23 cells assessed as cell growth inhibition by measuring lethal concentration incubated for 48 hrs by sulforhodamine B assay; type: functional; conditions: read-out: LC50 (the source's name)
TK-10 = test: Antiproliferative activity against human TK-10 cells assessed as cell growth at 0.00001 M incubated for 48 hrs by SRB assay relative to control; type: functional; conditions: read-out: Activity
SN12C = test: Antiproliferative activity against human SN12C cells assessed as cell growth inhibition by measuring lethal concentration incubated for 48 hrs by sulforhodamine B assay; type: functional; conditions: read-out: LC50 (the source's name)
KM12 [2] = test: Antiproliferative activity against human KM12 cells assessed as cell growth at 0.00001 M incubated for 48 hrs by SRB assay relative to control; type: functional; conditions: read-out: Activity
NCI-H23 [3] = test: Antiproliferative activity against human NCI-H23 cells assessed as cell growth at 0.00000001 M incubated for 48 hrs by SRB assay relative to control; type: functional; conditions: dose 10 nM, read-out: Activity
ACHN = test: Antiproliferative activity against human ACHN cells assessed as cell growth at 0.00000001 M incubated for 48 hrs by SRB assay relative to control; type: functional; conditions: dose 10 nM, read-out: Activity
How it was run: (§1)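 NCI-60 five-dose screen over 10^-4–10^-8 M (10-fold dilutions). Cells grown in RPMI 1640 with 5% FBS and 2 mM L-glutamine, seeded at 5,000–40,000 cells/well and preincubated 24 h. Drug from DMSO stock, 48 h at 37 °C, 5% CO2. Adherent cells TCA-fixed and stained with 0.4% SRB; A515 read. Percent growth = (Ti−Tz)/(C−Tz)×100, or (Ti−Tz)/Tz×100 when Ti<Tz.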

T47D = test: Antiproliferative activity against human T47D cells assessed as cell growth inhibition by measuring lethal concentration incubated for 48 hrs by sulforhodamine B assay; type: functional; conditions: read-out: LC50 (the source's name)
How it was run: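 NCI-60 five-dose screen (10^-4 to 10^-8 M, 10-fold dilutions; DMSO stocks). Cells in RPMI 1640 with 5% FBS and 2 mM L-glutamine, preincubated 24 h, then exposed 48 h at 37 °C, 5% CO2. Fixed with cold TCA, stained with 0.4% SRB, absorbance read at 515 nm. Time-zero plates used as reference. LC50 taken from [(Ti-Tz)/Tz]×100 […].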

SR = test: Antiproliferative activity against human SR cells assessed as cell growth at 0.00001 M incubated for 48 hrs by SRB assay relative to control; type: functional; conditions: read-out: Activity
Hs-578T [4] = test: Antiproliferative activity against human Hs-578T cells assessed as cell growth at 0.0001 M incubated for 48 hrs by SRB assay relative to control; type: functional; conditions: read-out: Activity
How it was run: (§2)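 NCI-60 five-dose mode, 10^-4 to 10^-8 M in 10-fold steps. RPMI 1640, 5% FBS, 2 mM L-glutamine; 24 h preincubation, then 48 h drug exposure at 37 °C. Stocks in DMSO at 400× the top concentration, diluted in medium with gentamicin. TCA fixation, SRB staining, absorbance at 515 nm. Percent growth from time-zero (Tz), control (C) and test (Ti) readings.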

PC-3 [5] = test: Growth inhibition against human PC-3 cells incubated for 48 hrs by sulforhodamine B assay; type: functional
OVCAR-4 = test: Antiproliferative activity against human OVCAR-4 cells assessed as cell growth at 0.0001 M incubated for 48 hrs by SRB assay relative to control; type: functional; conditions: read-out: Activity
IGROV-1 = test: Antiproliferative activity against human IGROV-1 cells assessed as cell growth at 0.00000001 M incubated for 48 hrs by SRB assay relative to control; type: functional; conditions: dose 10 nM, read-out: Activity
MDA-MB-435 = test: Antiproliferative activity against human MDA-MB-435 cells assessed as cell growth at 0.000001 M incubated for 48 hrs by SRB assay relative to control; type: functional; conditions: read-out: Activity
Hs-578T [6] = test: Antiproliferative activity against human Hs-578T cells assessed as cell growth at 0.00000001 M incubated for 48 hrs by SRB assay relative to control; type: functional; conditions: dose 10 nM, read-out: Activity; how it was run: as §2
OVCAR-3 = test: Antiproliferative activity against human OVCAR-3 cells assessed as cell growth at 0.0000001 M incubated for 48 hrs by SRB assay relative to control; type: functional; conditions: dose 100 nM, read-out: Activity
KM12 [7] = test: Antiproliferative activity against human KM12 cells assessed as cell growth at 0.00000001 M incubated for 48 hrs by SRB assay relative to control; type: functional; conditions: dose 10 nM, read-out: Activity
HCC 2998 = test: Antiproliferative activity against human HCC 2998 cells assessed as cell growth at 0.00000001 M incubated for 48 hrs by SRB assay relative to control; type: functional; conditions: dose 10 nM, read-out: Activity
How it was run: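 NCI-60 five-dose screen (10^-4 to 10^-8 M). Cells grown in RPMI 1640 with 5% FBS and 2 mM L-glutamine, plated at 5,000-40,000 cells/well and preincubated 24 h. Drug given from DMSO stock, then 48 h at 37 °C, 5% CO2. For adherent lines, cells fixed with cold TCA, SRB-stained and read at 515 nm. Percent growth taken against time-zero and untreated control.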

COLO 205 = test: Antiproliferative activity against human COLO 205 cells assessed as cell growth at 0.00001 M incubated for 48 hrs by SRB assay relative to control; type: functional; conditions: read-out: Activity; how it was run: as §1
PC-3 [8] = test: Antiproliferative activity against human PC-3 cells assessed as cell growth at 0.0000001 M incubated for 48 hrs by SRB assay relative to control; type: functional; conditions: dose 100 nM, read-out: Activity
NCI-H226 = test: Antiproliferative activity against human NCI-H226 cells assessed as cell growth inhibition by measuring lethal concentration incubated for 48 hrs by sulforhodamine B assay; type: functional; conditions: read-out: LC50 (the source's name)
U-251 = test: Growth inhibition against human U-251 cells incubated for 48 hrs by sulforhodamine B assay; type: functional
RPMI-8226 = test: Antiproliferative activity against human RPMI-8226 cells assessed as cell growth at 0.0001 M incubated for 48 hrs by SRB assay relative to control; type: functional; conditions: read-out: Activity
MDA-MB-231 = test: Antiproliferative activity against human MDA-MB-231 cells assessed as cell growth at 0.000001 M incubated for 48 hrs by SRB assay relative to control; type: functional; conditions: read-out: Activity
M14 = test: Antiproliferative activity against human M14 cells assessed as cell growth at 0.0001 M incubated for 48 hrs by SRB assay relative to control; type: functional; conditions: read-out: Activity
Albumin = Albumin (Bos taurus, UniProt P02769); test: Binding affinity to bovine serum albumin assessed as Stern-Volmer quenching constant by fluorescence spectroscopic method; conditions: cattle
Albumin, sequence (P02769 whole entry): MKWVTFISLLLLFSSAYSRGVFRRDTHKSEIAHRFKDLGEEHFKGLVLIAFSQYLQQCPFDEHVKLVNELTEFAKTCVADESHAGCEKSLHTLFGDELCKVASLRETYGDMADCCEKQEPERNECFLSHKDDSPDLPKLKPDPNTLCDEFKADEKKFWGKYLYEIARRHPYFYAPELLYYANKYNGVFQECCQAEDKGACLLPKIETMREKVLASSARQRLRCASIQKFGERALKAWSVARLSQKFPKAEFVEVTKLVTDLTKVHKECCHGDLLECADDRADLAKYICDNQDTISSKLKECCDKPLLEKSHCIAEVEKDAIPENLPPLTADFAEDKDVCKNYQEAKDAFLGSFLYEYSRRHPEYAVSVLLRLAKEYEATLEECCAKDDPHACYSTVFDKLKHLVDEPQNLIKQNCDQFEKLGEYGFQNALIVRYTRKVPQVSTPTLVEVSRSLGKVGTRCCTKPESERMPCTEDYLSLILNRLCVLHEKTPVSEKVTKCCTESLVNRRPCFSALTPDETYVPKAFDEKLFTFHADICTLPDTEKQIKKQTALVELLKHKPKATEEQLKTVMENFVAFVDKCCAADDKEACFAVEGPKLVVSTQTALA

BT-549 = test: Antiproliferative activity against human BT-549 cells assessed as cell growth at 0.0001 M incubated for 48 hrs by SRB assay relative to control; type: functional; conditions: read-out: Activity; how it was run: as §1
PC-3 [9] = test: Antiproliferative activity against human PC-3 cells assessed as cell growth at 0.00000001 M incubated for 48 hrs by SRB assay relative to control; type: functional; conditions: dose 10 nM, read-out: Activity
CCRF-CEM = test: Antiproliferative activity against human CCRF-CEM cells assessed as cell growth at 0.000001 M incubated for 48 hrs by SRB assay relative to control; type: functional; conditions: read-out: Activity; how it was run: as §1
SF-268 = test: Antiproliferative activity against human SF-268 cells assessed as cell growth inhibition by measuring lethal concentration incubated for 48 hrs by sulforhodamine B assay; type: functional; conditions: read-out: LC50 (the source's name)
OVCAR-5 = test: Antiproliferative activity against human OVCAR-5 cells assessed as cell growth inhibition by measuring lethal concentration incubated for 48 hrs by sulforhodamine B assay; type: functional; conditions: read-out: LC50 (the source's name)

Compound	CC50 (NCI-H23 [1]) [nM]	growth at 10 µM (TK-10) [%]	CC50 (SN12C) [µM]	growth at 10 µM (KM12 [2]) [%]	growth at 0.01 µM (NCI-H23 [3]) [%]	growth at 0.01 µM (ACHN) [%]	CC50 (T47D) [µM]	growth at 10 µM (SR) [%]	growth at 100 µM (Hs-578T [4]) [%]	GI50 (PC-3 [5]) [nM]	growth at 100 µM (OVCAR-4) [%]	growth at 0.01 µM (IGROV-1) [%]	growth at 1 µM (MDA-MB-435) [%]	growth at 0.01 µM (Hs-578T [6]) [%]	growth at 0.1 µM (OVCAR-3) [%]	growth at 0.01 µM (KM12 [7]) [%]	growth at 0.01 µM (HCC 2998) [%]	growth at 10 µM (COLO 205) [%]	growth at 0.1 µM (PC-3 [8]) [%]	CC50 (NCI-H226) [µM]	further results
COc1ccc(-c2cn3ccnc3c(-c3ccc4ncn(C5CCCCC5)c4c3)n2)cc1	> 100000	13	> 100	5	97	93	> 100	9	-3	621	57	96	7	106	99	100	97	1	98	> 100	GI50 (U-251): 2220 nM; growth at 100 µM (RPMI-8226): 15%; growth at 1 µM (MDA-MB-231): 81%; growth at 100 µM (M14): 8%; KSV (Albumin): 1.16 10^5/M; growth at 100 µM (BT-549): -6%; growth at 0.01 µM (PC-3 [9]): 96%; growth at 1 µM (CCRF-CEM): 59%; CC50 (SF-268): > 100 µM; CC50 (OVCAR-5): > 100 µM
c1ccc(Cn2cnc3ccc(-c4nc(-c5ccc6c(c5)ncn6C5CCCCC5)cn5ccnc45)cc32)cc1	1330	11	> 100	-41	94	96	> 100	5	12	1970	14	97	92	99	100	100	94	-61	96	> 100	GI50 (U-251): 1990 nM; growth at 100 µM (RPMI-8226): -33%; growth at 1 µM (MDA-MB-231): 83%; growth at 100 µM (M14): 6%; KSV (Albumin): 1.14 10^5/M; growth at 100 µM (BT-549): -68%; growth at 0.01 µM (PC-3 [9]): 95%; growth at 1 µM (CCRF-CEM): 72%; CC50 (SF-268): > 100 µM; CC50 (OVCAR-5): > 100 µM
